We go through six compounds from ChEMBL document CHEMBL1137570, “3-substituted 7-phenyl-pyrroloquinolinones show potent cytotoxic activity in human cancer cell lines” (J Med Chem, 2007).

One may read the IC50 as the point on the concentration scale where inhibition reaches its midpoint. The low end stands for greater potency in that assay, the high end for weaker potency in that assay.

The subject of one experiment is OE19. The experiment can be described thus: Cytotoxicity against human OE19 cells after 72 hrs by MTT assay. The conditions noted are these: OE19, 72 h. Format: functional, cell-based. In short, it runs like this:
(§1)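 MTT assay. Cells seeded at 7 × 10³ per well; after 24 h, exponentially growing cells were exposed to compound (final 0.005–100 µM) for 72 h. MTT was added for 4 h, then 10% SDS in 0.01 N HCl for 18 h at 37 °C. Absorbance read at 550 nm; survival given as % of untreated cells. IC50 from 6-8 replicate wells, ≥2 independent experiments.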
A general note: Tetrazolium dyes change colour on reduction, which living cells bring about.

A further experiment relates to OE33. Kind of experiment: Cytotoxicity against human OE33 cells after 72 hrs by MTT assay. The experiment is classed as functional, cell-based. The conditions noted are these: OE33, 72 h. In a few lines: as §1
Experiment [1] concerns A549. Kind of experiment: Cell cycle arrest in human A549 cells assessed as accumulation at S phase at 1 uM after 24 hrs. The experiment is classed as functional. In short, it runs like this: (§2)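 A549 cells grown 24 h in drug-free medium or with compound at 0.1 or 1 µM. Cells were trypsinized, washed twice in PBS, fixed in cold 70% ethanol (30 min, -20 °C), then washed in citrate phosphate buffer and PBS. RNase (100 µg/mL) for 30 min at 37 °C, then propidium iodide (100 µg/mL) for 30 min at room temperature. Flow cytometry at 488/525 nm, ≥15 000 events, 3-4 repeats.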

Experiment [2] is described as follows: Cytotoxicity againat taxol-resistant human A549T24 cells after 72 hrs by MTT assay. To be noted: A549, 72 h. The experiment is classed as functional, cell-based.
Experiment [3] deals with A549. The experiment can be described thus: Cell cycle arrest in human A549 cells assessed as accumulation at G1 phase at 1 uM after 24 hrs. Format: functional. In a few lines: as §2
For experiment [4], the system named is A549. Kind of experiment: Cell cycle arrest in human A549 cells assessed as accumulation at sub Go phase at 1 uM after 24 hrs. Format: functional.
Experiment [5] concerns A549. The experiment can be described thus: Cytotoxicity against human A549 cells after 72 hrs by MTT assay. The conditions noted are these: A549, 72 h. Format: functional, cell-based. In a few lines:
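MTT assay. Cells seeded at 7 × 10³ per well; after 24 h, exponentially growing cells were exposed to compound (final 0.005–100 µM) for 72 h. MTT was added for 4 h, then 10% SDS in 0.01 N HCl for 18 h at 37 °C. Absorbance read at 550 nm; survival given as % of untreated cells.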

The next experiment relates to MCF7. The experiment can be described thus: Cytotoxicity against human MCF7 cells after 72 hrs by MTT assay. The conditions noted are these: MCF7, 72 h. The experiment is classed as functional, cell-based. In short, it runs like this: as §1
The nature of experiment [6]: Cytotoxicity against human H295R cells after 72 hrs by MTT assay. Format: functional, cell-based. To be noted: NCI-H295R. In a few lines:
as §1

The nature of experiment [7]: Cytotoxicity againat taxol-resistant human A549T12 cells after 72 hrs by MTT assay. The conditions noted are these: A549, 72 h. Format: functional, cell-based.
A further experiment deals with HeLa. Kind of experiment: Cytotoxicity against human HeLa cells after 72 hrs by MTT assay. Format: functional, cell-based. In short, it runs like this:
as §1

The subject of experiment [8] is A549. The experiment can be described thus: Cell cycle arrest in human A549 cells assessed as accumulation at G1 phase at 0.1 uM after 24 hrs. Format: functional. In a few lines: as §2
The test system of experiment [9] is A549. Kind of experiment: Cell cycle arrest in human A549 cells assessed as accumulation at G2/M phase at 0.1 uM after 24 hrs. Format: functional. In short, it runs like this:
as §2

In experiment [10] the test system is A549. Kind of experiment: Cell cycle arrest in human A549 cells assessed as accumulation at S phase at 0.1 uM after 24 hrs. Format: functional. In short, it runs like this:
as §2

The next experiment concerns HT-29. Kind of experiment: Cytotoxicity against human HT29 cells after 72 hrs by MTT assay. The experiment is classed as functional, cell-based. To be noted: HT-29, 72 h. In short, it runs like this: as §1
Experiment [11] relates to A549. The experiment can be described thus: Cell cycle arrest in human A549 cells assessed as accumulation at G2/M phase at 1 uM after 24 hrs. The experiment is classed as functional. In short, it runs like this: as §2
The next experiment deals with HepG2. The experiment can be described thus: Cytotoxicity against human HepG2 cells after 72 hrs by MTT assay. Format: functional, cell-based. The conditions noted are these: HepG2, 72 h. In short, it runs like this: as §1
The test system of experiment [12] is A549. Kind of experiment: Cell cycle arrest in human A549 cells assessed as accumulation at sub Go phase at 0.1 uM after 24 hrs. Format: functional.
In a further experiment the test system is ARO. Kind of experiment: Cytotoxicity against human Aro cells after 72 hrs by MTT assay. The experiment is classed as functional, cell-based. In a few lines: as §1
The next experiment concerns OVCAR-3. The experiment can be described thus: Cytotoxicity against human Ovcar3 cells after 72 hrs by MTT assay. The experiment is classed as functional, cell-based. To be noted: OVCAR-3, 72 h. In a few lines: as §1
The next experiment deals with PT-45. Kind of experiment: Cytotoxicity against human PT45 cells after 72 hrs by MTT assay. The experiment is classed as functional, cell-based. To be noted: PT-45, 72 h. In a few lines: as §1
Experiment [13] deals with A549. Kind of experiment: Resistance index, ratio of IC50 for A549 cells to IC50 for A549T12 cells. The experiment is classed as functional, Homo sapiens.

Turning to `O=c1cc(-c2ccccc2)[nH]c2ccc3[nH]ccc3c12`, the results for the IC50 with OE19 and in the experiment on OE33 were 1000 nM and 2000 nM, respectively.

For `CCCCn1ccc2c3c(=O)cc(-c4ccccc4)[nH]c3ccc21`, the IC50 in the experiment with OE19 was 7 nM; in [2], 30 nM; in the experiment on OE33 it was 60 nM; with A549 [5], 30 nM; with MCF7, 60 nM; in [6] it was 10 nM. The half-maximal inhibitory concentration (IC50) in experiment [7] amounted to 20 nM; with HeLa it was 20 nM; in the experiment on HT-29, 30 nM; in the experiment on HepG2 it was 20 nM; with ARO it was 30 nM; with OVCAR-3, 10 nM. This compound also yielded an IC50 with PT-45 of 40 nM. Moreover, the Activity in the experiment with A549 [1] amounted to 9.2%; with A549 [3], 12.9%; in the experiment with A549 [4], 0.4%; with A549 [8] it was 11.8%; with A549 [9], 80.4%; in the experiment on A549 [10], 7.7%. Further, the Activity in the experiment on A549 [11] is on record as 77.6%; with A549 [12], 0.2%.

Turning to `CCN(CC)CCn1ccc2c3c(O)cc(-c4ccccc4)nc3ccc21`, the IC50 was 10000 nM with OE19 and 16000 nM in the experiment on OE33.

In the case of `Cn1ccc2c3c(=O)cc(-c4ccccc4)[nH]c3ccc21`, the IC50 in the experiment on OE19 stood at 100 nM; in [2], 200 nM; in the experiment with OE33 it was 800 nM; with A549 [5], 300 nM; with MCF7, 400 nM; in [6] it was 90 nM. The 50% inhibitory concentration (IC50) in experiment [7] is 300 nM; in the experiment on HeLa, 100 nM; in the experiment with HT-29 it was 300 nM; in the experiment with HepG2, 1000 nM; in the experiment on ARO it was 300 nM; in the experiment with OVCAR-3, 700 nM. Besides, 100 nM corresponded to half-maximal inhibition with PT-45 (IC50). The Activity was 9.2% with A549 [1]; 15.6% in the experiment with A549 [3]; 0.3% in the experiment on A549 [4]; 66.9% with A549 [8]; 18.2% with A549 [9]; 8.8% in the experiment with A549 [10]. Further, the Activity with A549 [11] is reported as 74.9%; in the experiment with A549 [12] it was 6.4%. Besides, the Ratio IC50 in the experiment with A549 [13] was found to be 1.

`CC(=O)O[C@H]1C(=O)[C@@]2(C)[C@H]([C@H](OC(=O)c3ccccc3)[C@]3(O)C[C@H](OC(=O)[C@H](O)[C@@H](NC(=O)c4ccccc4)c4ccccc4)C(C)=C1C3(C)C)[C@]1(OC(C)=O)CO[C@@H]1C[C@@H]2O` [PACLITAXEL]: the IC50 with OE19 worked out at 400 nM; in experiment [2], 102 nM; in the experiment with OE33 it was 200 nM; in the experiment with MCF7 it was 7 nM; in experiment [6], 80 nM; in experiment [7], 60 nM. The IC50 was found to be 8 nM in the experiment on HeLa; 50 nM with HT-29; 300 nM with HepG2; 0.2 nM in the experiment on ARO; 10 nM in the experiment with OVCAR-3; 5 nM with PT-45.

Regarding `CC[C@]1(O)C[C@H]2CN(CCc3c([nH]c4ccccc34)[C@@](C(=O)OC)(c3cc4c(cc3OC)N(C=O)[C@H]3[C@@](O)(C(=O)OC)[C@H](OC(C)=O)[C@]5(CC)C=CCN6CC[C@]43[C@@H]65)C2)C1` [VINCRISTINE], the IC50 in the experiment on OE19 came to 50 nM; in the experiment with OE33, 30 nM; in the experiment on A549 [5], 30 nM; with MCF7, 20 nM; in experiment [6], 90 nM; with HeLa, 5 nM. In addition, the IC50 with HT-29 came to 10 nM; in the experiment on HepG2, 200 nM; in the experiment on ARO, 0.3 nM; with OVCAR-3, 20 nM; with PT-45 it was 4 nM. The Activity in the experiment on A549 [1] was 7.9%; with A549 [3] it was 46.8%; in the experiment with A549 [4], 0.5%; with A549 [11], 45.2%.
